In the EternaBench riboswitch data:

Test system: MS2 coat protein
Assay: apparent Kd, MS2 coat protein; higher = weaker binding; RNA-MaP array; FMN 200 µM where present
Method in brief: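 Binding was read on Illumina sequencing-chip clusters where stalled E. coli RNA polymerase had transcribed each design. A titration of SNAP-549-labelled MS2 coat protein began at 0.7 or 1.5 nM and doubled to 3 µM, once without ligand and once with constant ligand, in 100 mM Tris-HCl pH 7.5, 80 mM KCl, 4 mM MgCl2, BSA, DTT, yeast tRNA and Tween-20. The apparent Kd is the median of filtered per-cluster binding-curve fits, based on green signal normalised to red-channel RNA signal and control-cluster median Fmax.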

[1] = designed as: OFF switch for flavin mononucleotide, no ligand
[2] = ligand present: flavin mononucleotide, designed as: OFF switch for flavin mononucleotide
[3] = designed as: ON switch for flavin mononucleotide, no ligand
[4] = ligand present: flavin mononucleotide, designed as: ON switch for flavin mononucleotide

Sequence	apparent Kd [1] [nM]	apparent Kd [2] [nM]	apparent Kd [3] [nM]	apparent Kd [4] [nM]
CAGUACUGAGGAUAUACAUGAGGAUCACCCAUGUGUUCCAGCUAGGGAACUAGCAAAAGUAGAAGGCAGUACUG	22.4	437		
UCAUAUAUACAAGGAUAUCAAUUAUUUACACAUCCUACAUGAGGAUCACCCAUGUUUUAAUAUAUUGAGAAGGUGUAAUGUCGG			24.9	31.9
GUCCGGCGUGUAGGAUAUGGAUCCGAUUAGGAUCCAGAAGGACAUGAGGAUCACCCAUGUACAUGUAAACAGUCAUCACCGGAG	9.11	58.9		
AAAAUCUAUUGAGGAUAUUCAAACACUACAUACGGAGAAGGCAAACAAUCAUGAGGACAUGAGGAUCACCCAUGUUGUGACCAU			25.5	19.4
GUAGAGUAAGGAUAUGGUGAAUAGGAUAGAAUGGUUAGAAAUCAGAAGGUACAUGAGGAUCACCCAUGUAAUGU	23	22.4		
GCUUAGUAAGGAUAUUCACCGAUAAACAUGAGGAUCACCCAUGUCAUGUACCGUCGCCCGGAAGAAGGUACAGGCU	49.6	44.9		
UAAUAAAACGAUCGGCGAUCCAAACAUGAGGAUCACCCAUGUAGAAGGGACUCUACAAAGUAGAGUCAGGAUAUACGAGAUCGA	11.9	208		
GACAUGAGGAUCACCCAUGUCCAUGCAAGAGUAGUUGAGACCAGAAGGACCGUGCGGAAUGCAGGGUAGGAUAUGGAGCCCUCA			36.8	9.38
GGCGACCUAGGAUAUACAUGAGGAUCACCCAUGUUUAUCUAUUAGAUGAAGACGGGUUGUAGAAGGAGGAUAUU	15.5	18.2		
GGACGUCAGAUUAACAUGAGGAUCACCCAUGUCUUUUGACAUGAGGAUAUGCAUCCUAAUUGGAUGCAGAAGGCAUGGACGUCC			1020	84
GAAUUAUUACAGAAGGUGUUUUACAUGAGGAUCACCCAUGUUUUAUUGUUUAAAUUUGAUAUUUACAAGGAUAUGUACUAAUCU			32.1	24.3
UUUAUGUCAGGAUAUACAUGAGGAUCACCCAUGUAUAUCUUAAAAUAUACAUGGGAAUGUAGAAGGGACCUCCU	51	41		
CGAUAUAUGAAGGGCGAACGCGCACAUGAGGAUCACCCAUGUAGAAGGCGAUCCGCAACGCGGAUCGAGGAUAUAUAGUAUACA	37	33.8		
UGUGUGUGACAGGAUAUGCUGGUUGUGAGACGGGUAGAAGGGUCUACAUGAGGAUCACCCAUGUGGCCGGUUGG	23.1	20.6		
AAGUGUGGAUGAGGAUAUCAGCUGUAACUGACGUCGACAUGAGGAUCACCCAUGUUGCUAAAGGGUGAGAAGGCAUUUGCGCAA			481	53.8
AUGUUAUUGGAAGGAUAUAGUUUACUAUUCUAACAUGAGGAUCACCCAUGUAACCUUAUGUGUAUCUAGAAGGUCCAUAACUUA	54.6	62.3		
GUGUACGUAGGAUAUGCUGGAAUCUAGCGAAGCUAGGUUCCACAUGAGGAUCACCCAUGUAGAAGGGCGUACAC	182	47.1		
CGUAGGAUGCAGAAGGCAUGAACAUGAGGAUCACCCAUGUGAAAACACAUGAGGAUAUGCAUCCUACGAAAAGUGCGAAAGCAC			5.89	4.69
AUGGAUAUCACAGGAUAUGCCAUGGAUACCAUGGCAGAAGGGUGAUCCAUCCUAUGUAAAUACAUGAGGAUCACCCAUGUGUCC			16.1	13.7
UGCGCUGAGGGAGGAUAUGACAUGAGGAUCACCCAUGUGGUAGGUUUCUUGUCAGAAGGCCCGCAUGUACCGAAUUAGGUUCGU	112	18.3		
UUGUUGUAUGUAGGAUAUGCGUAUUAUUAUUAUGCAGAAGGACAUGAGGAUCACCCAUGUAUAUUAUUAUUAUAUGUUAUAUAU	26.2	36.3		
GGUUGUCAAAGACAACCUUAACGAACAUGAGGAUCACCCAUGUAGGAUAUGCUACUCAAAGAGUAGCAGAAGGACAUGUGUCUU	30.8	156		
GCCCGAUCCACGUUGGGCCCAGACAGAAGGGCACACGGUCUAAGUCACAUGAGGAUCACCCAUGUGCAGGAUAUGUCUCGACUC	7.63	25.9		
AAAGAGCGAGGAUAUACGUAUCGGUGCGGCCAGCCGAUGUGACAUGAGGAUCACCCAUGUAGAAGGCGCAGAAA	26.9	35.4		
CCGGAUAUGCAGGAUAUCGUAUCGGAUACGAUACGAGAAGGGUAUACAUGAGGAUCACCCAUGUGCCUUACCGG	19.3	20		
AUCAGCUCGUCAGGAUAUACGUCACUGCGUCAGCAGUGUAAUAAAAUAACAUGAGGAUCACCCAUGUAGAAGGGACGAGCUGAU	6.36	6.75		
UUCAUUAACAUGAGGAUCACCCAUGUUGGCCAGUCUCACACCAGAAGGCACGUUGAGCACAGCAGUGAGGAUAUGGGUGACAUA			236	223
GCGCUAAAACAGAAGGCCAAAUACAUGAGGAUCACCCAUGUCGAAUCAUGGAGGAUAUGUUAUUAAUUACACGCAGAUGAGCGC			90.8	9.9

Sequence	apparent Kd [1] [nM]	apparent Kd [2] [nM]	apparent Kd [3] [nM]	apparent Kd [4] [nM]
GCUUGUAGAGGAUAUACAAGGGCCUUAGCGGAUAACACCGCACAUGAGGAUCACCCAUGUAGAAGGCUACCACC	16.8	94.1		
CAAUGUACCUAGGAUAUAACCUACGACAUUGGGUUAGAAGGAGGAACAUGAGGAUCACCCAUGUGACUUCGCAA	10	11.9		
AAGGAUAGAGGAUAUACAUAGAUACAGAUUCAUGUAGAACUACAUGAGGAUCACCCAUGUAGAAGGCUAUCCUA	32.9	239		
AUACAUGAGGAUCACCCAUGUGGAUCACCCAUGUAAGAUGGUAGAAGGAUGUUAUUAUUAUUUUCAUAGGAUAUACUAUUUAGU	328	408		
UGUUGAUAGCAGAAGGACAUGAGGAUCACCCAUGUAUGGAUACAAAUAUAUGUAGGAUAUGCUAUUAACUAAGAGUGAGCGUUC	9.12	24.4		
CAACGUGGAGGAUAUUAGCGAGACAACAUGAGGAUCACCCAUGUGGUACUCAUCUCCUCCUGAGAAGGCUACGCCC	11.8	12.3		
UUGUUACAUGAGGAUCACCCAUGUGAGGAUAUGAGUCAGUCACGGUGACGUGGCUGACUCAGAAGGCACUAUGG	300	149		
CGUAUACAUGAGGAUCACCCAUGUGAGGAUAUGCUUUAUUAUUAUUAUUAUUAUUGUUGCAGAAGGUACAUUGC	23.5	18.2		
CCGCAGUUAGGAUAUACAUGAGGAUCACCCAUGUGUCCAUCUGUAAUAAGACAGGAUAGUAGAAGGAACUGGCG	14.8	25.9		
GUAGUGUAGUGAGGAUAUACGAGAUCGAUAGAUCGGCGAUCCAUAUAUACAUGAGGAUCACCCAUGUAGAAGGCACUUCACUAC	7.5	91.5		
GGCAAGUGAGGAUAUCACCACGGCGUGGGCACCACGGCCAGUGAGAAGGCACAUGAGGAUCACCCAUGUGAUCA	88	541		
AGUAACAGAGGAUAUACUAUUUUAUGUGUUUGUUAUUUUAAACAUGAGGAUCACCCAUGUAGAAGGCUGAAUGA	28.4	29.1		
GUGGGAAUCACAGGAUAUACAUGCGCCGCUUCGUUCUACAUGAGGAUCACCCAUGUGUGGUCCGUGUAGAAGGGUGUUUGUUAC			31	10.8
GCGAUUUUGUAAGGAUAUACACGAGUUUUAAGUGUAGAAGGUACUUACAUGAGGAUCACCCAUGUAUUAAUGAUUACUAGUCGC			6.99	6.33
UGUCGGAGCAGAGGAUAUACAUGAGGAUCACCCAUGUAAUAAAGUGAAGCCUGGAAACAGGCAAUGUAGAAGGCUGCUCCGACA	29.9	249		
UCCUUGGUACAGAAGGACCGAGCUCCGUAGCAGGUAGGAUAUGUACAUGAGGAUCACCCAUGUCAGCGGUAAUUACCAGUAUUC	40.2	29.1		
UCGCGGGUGCAGAAGGGAUAGGCCUAUUUUCGUGGUAUCCAAACUUAACAUGAGGAUCACCCAUGUCAGGAUAUGCCCACGCGA	8.72	10.7		
GUACUGUAGUGAGGAUAUACGAGUACGAUAGUACGGCGAUCCAUUUAUACAUGAGGAUCACCCAUGUAGAAGGCACUUCAGUAC	6.09	61.6		
GUACAGAUCACAGGAUAUCACGUCGUUUAGACGUGAGAAGGGUGAUCACACAUGAAUAUUAAUACAUGAGGAUCACCCAUGUAC			36	97.7
UUGUGCAAAGGAUAUACGUCCGACCUCGUGGAACUGAGAAUACAUGAGGAUCACCCAUGUAGAAGGUUGCCGAG	11.7	15.1		
UGGAACUAGGGAGGAUAUGGGAAGAUACAUGAGGAUCACCCAUGUUUAAGAAUGCCGAGAGGCAACUAGAAGGCCCUAGUACCU			454	20.3
GCACAUGGCAUAGGAUAUAGAGCUUUAGUUUAUAUAGGUAGUUGGACUUAACUAGAAGGAUGGUACAUGAGGAUCACCCAUGUU			20.6	17.4
GGGCUCGGAGGAUAUACAAUGGGCUCGGGAAAUCGGGUCUUACAUGAGGAUCACCCAUGUAGAAGGUCGGGUCU	22.2	47.1		
AGACCGUUCGAGAAGGUGCGAGAGAAAUGUGAGUGAGGAUAUUGAAACAUGAGGAUCACCCAUGUCAUGAGGAUCGCCGAUGUG			39.6	31.6
UUAAUUAAUUAAUUCGUCAUUACAUGAGGAUCACCCAUGUAUAAGGAUAUGCAGUGGAAUACACUGCAGAAGGUAUACAAGACG	18.4	26.6		
UAAGGACAUGAGGAUCACCCAUGUGAGGAUAUGCUCUACGAACGUUUAUUUAUGAGAAGCAGAAGGCACAUUUU	99.8	156		
UCGACGAAAGUCGAACGAUGUAGCAGAAGGACAUGAGGAUCACCCAUGUCAGCUGUAACAGCCAUGUAGGAUAUGCUACAUCGC	4.27	5.7		
